Reference: ChEMBL document CHEMBL4411330, “Effects of Systematic Shortening of Noncovalent C8 Side Chain on the Cytotoxicity and NF-κB Inhibitory Capacity of Pyrrolobenzodiazepines (PBDs)” (J Med Chem, 2019)
The source made the active and inactive calls. The rule behind the calls is not given here.

Legend:
[1] = Cytotoxicity against human primary CLL cells assessed as cell death after 48 hrs by annexin V/propidium iodide-staining based flow cytometry; format: functional; conditions: read-out: LC50 (the source's name)
Summary of the method: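 Primary patient CLL cells were isolated by Histopaque density gradient, phenotyped by flow cytometry and used within 24 h. Culture was RPMI with 10% FBS, 1% glutamate and 1% pen/strep, plus IL-4 5 ng/ml added with compound, at 37 °C, 5% CO2. Cells at 1,000,000 cells/ml were treated from 1 nM upward for 48 h, in triplicate. Annexin V-FITC/PI was read by flow cytometry, and LC50 came from sigmoidal dose-response fits.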

JJN-3 = experiment: Cytotoxicity against human JJN-3 cells assessed as cell death after 48 hrs by annexin V/propidium iodide-staining based flow cytometry; format: functional; conditions: JJN-3, 48 h, read-out: LC50 (the source's name)
Summary of the method: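 JJN-3 cells were grown in DMEM with 20% FBS, 1% pen/strep and 1% pyruvate at 37 °C, 5% CO2. They were seeded at 1,000,000 cells/ml and exposed to compound from 1 nM upward for 48 h, in triplicate. Cell death was measured by Annexin V-FITC/propidium iodide flow cytometry, and LC50 was derived from sigmoidal dose-response curves.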

[2] = target: T1, Nuclear factor NF-kappa-B p105 subunit (Homo sapiens) (UniProt P19838); experiment: Inhibition of NF-kappaB in human JJN-3 cells assessed as reduction in p50 DNA binding activity up to 30 nM after 4 hrs by ELISA; format: cell-based
T1 sequence (whole entry): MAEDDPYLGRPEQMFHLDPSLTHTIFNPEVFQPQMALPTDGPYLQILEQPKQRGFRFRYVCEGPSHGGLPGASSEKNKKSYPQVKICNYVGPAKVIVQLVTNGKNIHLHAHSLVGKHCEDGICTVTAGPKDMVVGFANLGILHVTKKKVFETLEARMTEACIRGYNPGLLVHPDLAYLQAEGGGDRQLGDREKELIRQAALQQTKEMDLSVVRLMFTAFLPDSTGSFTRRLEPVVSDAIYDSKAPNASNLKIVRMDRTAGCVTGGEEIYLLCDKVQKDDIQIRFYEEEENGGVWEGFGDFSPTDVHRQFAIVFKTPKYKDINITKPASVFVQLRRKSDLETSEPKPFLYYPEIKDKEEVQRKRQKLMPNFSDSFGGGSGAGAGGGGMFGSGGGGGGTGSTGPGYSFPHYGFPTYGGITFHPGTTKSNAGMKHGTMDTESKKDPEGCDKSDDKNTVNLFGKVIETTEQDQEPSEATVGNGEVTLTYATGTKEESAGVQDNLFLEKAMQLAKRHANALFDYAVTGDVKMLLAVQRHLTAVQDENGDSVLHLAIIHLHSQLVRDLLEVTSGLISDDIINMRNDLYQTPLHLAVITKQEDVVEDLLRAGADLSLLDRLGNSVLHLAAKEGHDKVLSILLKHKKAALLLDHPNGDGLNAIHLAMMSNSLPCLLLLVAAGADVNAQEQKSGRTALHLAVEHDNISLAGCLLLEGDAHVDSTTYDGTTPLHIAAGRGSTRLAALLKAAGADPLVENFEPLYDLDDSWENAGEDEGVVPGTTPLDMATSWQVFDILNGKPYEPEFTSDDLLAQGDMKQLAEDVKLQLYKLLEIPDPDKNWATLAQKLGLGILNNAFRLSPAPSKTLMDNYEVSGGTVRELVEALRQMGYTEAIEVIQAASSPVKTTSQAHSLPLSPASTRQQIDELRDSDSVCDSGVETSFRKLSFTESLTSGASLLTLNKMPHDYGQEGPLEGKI

[3] = Cytotoxicity against human B cells assessed as cell death after 48 hrs by annexin V/propidium iodide-staining based flow cytometry; conditions: read-out: LC50
Summary of the method: (§1)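 Normal peripheral blood B or T cells from three donors were isolated by Histopaque density gradient and phenotyped for CD19/CD3/CD38/CD49d. They were used within 24 h in RPMI with 10% FBS, 1% glutamate and 1% pen/strep at 37 °C, 5% CO2. Cells at 1,000,000 cells/ml were exposed from 1 nM upward for 48 h, in triplicate. FITC-Annexin V/PI staining was read by flow cytometry, and LC50 was taken from the dose-response curves.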

[4] = target: T2, Transcription factor RelB (Homo sapiens) (UniProt Q01201); experiment: Inhibition of NF-kappaB in human JJN-3 cells assessed as reduction in RelB DNA binding activity up to 30 nM after 4 hrs by ELISA; format: cell-based
T2 sequence (whole entry): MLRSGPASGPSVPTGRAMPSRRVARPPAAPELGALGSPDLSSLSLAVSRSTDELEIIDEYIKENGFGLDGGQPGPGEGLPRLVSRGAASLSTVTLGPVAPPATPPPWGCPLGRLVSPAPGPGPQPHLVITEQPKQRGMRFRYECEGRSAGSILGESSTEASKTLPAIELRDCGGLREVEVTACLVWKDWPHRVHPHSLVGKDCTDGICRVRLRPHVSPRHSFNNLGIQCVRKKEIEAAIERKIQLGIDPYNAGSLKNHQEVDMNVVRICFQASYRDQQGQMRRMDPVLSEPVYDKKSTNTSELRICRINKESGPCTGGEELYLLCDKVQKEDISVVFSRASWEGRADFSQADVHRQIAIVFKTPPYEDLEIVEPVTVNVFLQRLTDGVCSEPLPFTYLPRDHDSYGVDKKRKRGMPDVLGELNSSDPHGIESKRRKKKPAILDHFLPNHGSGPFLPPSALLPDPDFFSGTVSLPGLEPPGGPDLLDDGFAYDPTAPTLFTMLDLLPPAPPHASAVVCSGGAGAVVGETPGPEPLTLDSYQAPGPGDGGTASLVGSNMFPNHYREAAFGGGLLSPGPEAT

[5] = Cytotoxicity against human T cells assessed as cell death after 48 hrs by annexin V/propidium iodide-staining based flow cytometry; conditions: read-out: LC50; summary of the method: as §1
[6] = target: Transcription factor p65 (Homo sapiens) (UniProt Q04206); experiment: Inhibition of NF-kappaB in human JJN-3 cells assessed as reduction in p65 DNA binding activity up to 30 nM after 4 hrs by ELISA; format: cell-based
Sequence of Transcription factor p65 (Homo sapiens) (Q04206 whole entry): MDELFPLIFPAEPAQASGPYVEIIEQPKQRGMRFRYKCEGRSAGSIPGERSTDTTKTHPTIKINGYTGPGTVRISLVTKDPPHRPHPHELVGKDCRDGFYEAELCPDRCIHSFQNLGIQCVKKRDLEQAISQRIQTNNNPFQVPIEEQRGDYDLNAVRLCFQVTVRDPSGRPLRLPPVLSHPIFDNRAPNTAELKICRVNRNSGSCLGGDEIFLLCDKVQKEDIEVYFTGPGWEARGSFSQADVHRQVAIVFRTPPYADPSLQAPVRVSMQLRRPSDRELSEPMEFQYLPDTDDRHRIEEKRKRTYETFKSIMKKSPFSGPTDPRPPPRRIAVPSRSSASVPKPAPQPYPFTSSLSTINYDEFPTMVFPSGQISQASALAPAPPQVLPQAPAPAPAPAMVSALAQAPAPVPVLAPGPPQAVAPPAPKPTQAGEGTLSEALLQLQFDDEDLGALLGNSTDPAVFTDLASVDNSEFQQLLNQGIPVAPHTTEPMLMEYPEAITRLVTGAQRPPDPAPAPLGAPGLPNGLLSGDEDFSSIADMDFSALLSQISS

[7] = Therapeutic index, ratio of LC50 for human T cells to LC50 for human primary CLL cells; format: toxicity; conditions: T cells versus primary CLL cells, read-out: TI
[8] = Therapeutic index, ratio of LC50 for human B cells to LC50 for human primary CLL cells; format: toxicity; conditions: B cells versus primary CLL cells, read-out: TI
[9] = target: T3, Nuclear factor NF-kappa-B p100 subunit (Homo sapiens) (UniProt Q00653); experiment: Inhibition of NF-kappaB in human JJN-3 cells assessed as reduction in p52 DNA binding activity up to 30 nM after 4 hrs by ELISA; format: cell-based
T3 sequence (whole entry): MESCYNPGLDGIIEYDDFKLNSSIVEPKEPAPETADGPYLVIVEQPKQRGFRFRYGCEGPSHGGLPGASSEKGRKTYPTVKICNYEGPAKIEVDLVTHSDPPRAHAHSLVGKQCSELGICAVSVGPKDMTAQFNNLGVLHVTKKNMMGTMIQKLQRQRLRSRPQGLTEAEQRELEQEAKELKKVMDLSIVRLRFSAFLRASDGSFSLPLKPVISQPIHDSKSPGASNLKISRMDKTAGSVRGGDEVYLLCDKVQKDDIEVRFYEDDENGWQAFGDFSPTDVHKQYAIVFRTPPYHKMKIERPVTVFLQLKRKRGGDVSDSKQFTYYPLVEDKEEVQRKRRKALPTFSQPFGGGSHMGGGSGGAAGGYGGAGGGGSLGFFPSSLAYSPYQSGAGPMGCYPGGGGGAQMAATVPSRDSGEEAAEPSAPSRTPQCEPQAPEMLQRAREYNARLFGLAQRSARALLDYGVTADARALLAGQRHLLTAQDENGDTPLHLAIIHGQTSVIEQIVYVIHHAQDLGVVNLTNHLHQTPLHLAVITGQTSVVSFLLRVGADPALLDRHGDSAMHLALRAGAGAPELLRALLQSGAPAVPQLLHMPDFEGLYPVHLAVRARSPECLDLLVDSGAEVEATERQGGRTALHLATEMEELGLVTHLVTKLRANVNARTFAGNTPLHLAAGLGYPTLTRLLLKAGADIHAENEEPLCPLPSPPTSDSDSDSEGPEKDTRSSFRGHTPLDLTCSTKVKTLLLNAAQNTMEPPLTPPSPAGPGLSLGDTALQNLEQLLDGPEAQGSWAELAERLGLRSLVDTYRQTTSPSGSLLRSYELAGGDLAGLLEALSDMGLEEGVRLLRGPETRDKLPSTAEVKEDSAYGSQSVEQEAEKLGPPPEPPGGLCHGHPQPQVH

| Structure (SMILES) | CC50 [1] | CC50 (JJN-3) | inhibition [2] | CC50 at 48 h [3] | inhibition [4] | CC50 at 48 h [5] | inhibition [6] | selectivity ratio [7] | selectivity ratio [8] | inhibition [9] |
| --- | --- | --- | --- | --- | --- | --- | --- | --- | --- | --- |
| COc1cc2c(cc1OCCCC(=O)Nc1ccc(C)c(C)c1)N=C[C@@H]1CCCN1C2=O | 8.6 nM | 23.7 nM | – | – | – | – | – | – | – | – |
| COc1ccc(NC(=O)CCCOc2cc3c(cc2OC)C(=O)N2CCC[C@H]2C=N3)cc1 | 8.9 nM | 15.3 nM | Active | 640 nM | inactive | 690 nM | inactive | 77.5 | 71.9 | – |
| COc1cc2c(cc1OCCCC(=O)Nc1ccc(O)cc1)N=C[C@@H]1CCCN1C2=O | 5500 nM | 2200 nM | Active | – | inactive | – | inactive | – | – | – |
| CCCNC(=O)CCCOc1cc2c(cc1OC)C(=O)N1CCC[C@H]1C=N2 | 25100 nM | 12700 nM | – | – | – | – | – | – | – | – |
| COc1cc2c(cc1OCCCC(=O)NC1CCCCC1)N=C[C@@H]1CCCN1C2=O | 7100 nM | 1400 nM | – | 1700 nM | – | 12400 nM | – | 1.74 | 0.24 | – |
| COc1cc2c(cc1OCCCC(=O)Nc1ccncc1)N=C[C@@H]1CCCN1C2=O | 4900 nM | 6700 nM | – | – | – | – | – | – | – | – |
| COC(=O)c1cc(NC(=O)c2cc3cc(NC(=O)CCCOc4cc5c(cc4OC)C(=O)N4CCC[C@H]4C=N5)ccc3o2)cn1C | 7.5 nM | 30 nM | inactive | 930 nM | Active | 1700 nM | – | 227 | 124 | inactive |
| CCCCNC(=O)CCCOc1cc2c(cc1OC)C(=O)N1CCC[C@H]1C=N2 | 22400 nM | 51600 nM | – | – | – | – | – | – | – | – |
| COC(=O)c1cc2cc(NC(=O)CCCOc3cc4c(cc3OC)C(=O)N3CCC[C@H]3C=N4)ccc2o1 | 8.9 nM | 49 nM | – | 410 nM | – | 2100 nM | – | 236 | 46.1 | – |
| COC(=O)c1cc(NC(=O)c2cc(NC(=O)CCCOc3cc4c(cc3OC)C(=O)N3CCC[C@H]3C=N4)cn2C)cn1C | 39 nM | 21 nM | – | – | – | – | – | – | – | – |
| COc1cc2c(cc1OCCCC(=O)Nc1cccc(C)c1)N=C[C@@H]1CCCN1C2=O | 13.6 nM | 20.2 nM | – | – | – | – | – | – | – | – |
| COc1cc2c(cc1OCCCC(=O)Nc1ccccc1)N=C[C@@H]1CCCN1C2=O | 11.6 nM | 26.4 nM | Active | – | inactive | – | inactive | – | – | – |
| COc1cc2c(cc1OCCCC(=O)Nc1ccc(C)cc1)N=C[C@@H]1CCCN1C2=O | 12.3 nM | 17.5 nM | – | – | – | – | – | – | – | – |
| CCCOc1ccc(NC(=O)CCCOc2cc3c(cc2OC)C(=O)N2CCC[C@H]2C=N3)cc1 | 8.5 nM | 8.7 nM | – | 390 nM | – | 1100 nM | – | 129 | 45.9 | – |
| COc1cc2c(cc1OCCCC(=O)Nc1ccc3occc3c1)N=C[C@@H]1CCCN1C2=O | 9.4 nM | 44 nM | Active | 1400 nM | inactive | 3900 nM | Active | 415 | 149 | – |
| COc1cc2c(cc1OCCCC(=O)Nc1ccc3c(c1)CCO3)N=C[C@@H]1CCCN1C2=O | 5.1 nM | 14.7 nM | – | – | – | – | – | – | – | – |
| COc1cc2c(cc1OCCCC(=O)Nc1cccnc1)N=C[C@@H]1CCCN1C2=O | 4200 nM | 1600 nM | – | – | – | – | – | – | – | – |
| CNC(=O)CCCOc1cc2c(cc1OC)C(=O)N1CCC[C@H]1C=N2 | 16100 nM | 18500 nM | – | – | – | – | – | – | – | – |
| CCOc1ccc(NC(=O)CCCOc2cc3c(cc2OC)C(=O)N2CCC[C@H]2C=N3)cc1 | 5.8 nM | 15.6 nM | Active | 750 nM | inactive | 3000 nM | inactive | 517 | 129 | inactive |
| COc1cc2c(cc1OCCCC(=O)Nc1ccc3c(c1)CCC3)N=C[C@@H]1CCCN1C2=O | 7.7 nM | 30 nM | – | – | – | – | – | – | – | – |
| CCNC(=O)CCCOc1cc2c(cc1OC)C(=O)N1CCC[C@H]1C=N2 | 11700 nM | 28700 nM | – | – | – | – | – | – | – | – |
